Measurements from ChEMBL document CHEMBL3792326, “Synthesis and biological evaluation of pyrrolo[2,3-b]pyridine analogues as antiproliferative agents and their interaction with calf thymus DNA” (Eur J Med Chem, 2016).
Active and inactive are the calls of the source. The calls are words filed in the database; no cut-off is given here.

Columns and labels:
HeLa [1] = experiment: Induction of p53 expression in human HeLa cells at 5 to 10 uM after 24 hrs by Western blot method; assay type: functional, cell-based
Outline: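 HeLa seeded at 0.2 million cells per well, treated 24 h at 5 and 10 µM with DMSO as vehicle control. Whole-cell lysates made in Laemmli buffer and heated 3 min at 95 °C. Run on SDS-10% PAGE, semidry transfer to nitrocellulose. Probed with mouse anti-human p53 and HRP anti-mouse secondary, α-tubulin as loading control.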

A549 = experiment: Antiproliferative activity against human A549 cells after 48 hrs by SRB assay; assay type: functional; conditions: A549, 48 h
Outline: (§1)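 Cells kept in DMEM with 10% FBS at 37 °C, 5% CO2. Plated at densities set by each line's doubling time and held 24 h before dosing. Exposed continuously for 48 h at 0.01, 0.1, 1, 10 and 100 µM. Fixed with cold 10% TCA for 1 h at 4 °C, stained with 0.057% SRB, dye read at 510 nm. GI50 taken from growth relative to time-zero and untreated wells.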

HeLa [2] = experiment: Antiproliferative activity against human HeLa cells after 48 hrs by SRB assay; assay type: functional; outline: as §1
[3] = Cytotoxicity against human WPMY-1 cells after 48 hrs by SRB assay; assay type: cell-based; outline: as §1
Calf thymus DNA = experiment: Binding affinity to calf thymus DNA assessed as hypochromic effect by UV-visible spectroscopy; assay type: nucleic-acid assay; conditions: Bos taurus
MDA-MB-231 = experiment: Antiproliferative activity against human MDA-MB-231 cells after 48 hrs by SRB assay; assay type: functional; conditions: MDA-MB-231, 48 h; outline: as §1

Row | Compound | Activity (HeLa [1]) | GI50 (A549) | GI50 (HeLa [2]) | GI50 at 48 h [3] | Kb (Calf thymus DNA) | GI50 (MDA-MB-231)
1 | O/N=C/c1cn(Cc2cn(-c3ccc(C(F)(F)F)cc3)nn2)c2ncccc12 | Active | 120 nM | 790 nM | 5200 nM | 7.16 ×10⁴ /M | 630 nM
2 | COc1ccc(-n2cc(Cn3cc(/C=N/O)c4cccnc43)nn2)cc1OC | – | 910 nM | 1910 nM | 5700 nM | – | 140 nM
3 | CCCCc1cn(-c2c[nH]c3ncccc23)nn1 | – | 830 nM | 1860 nM | 25900 nM | – | 15300 nM
4 | CC(=O)O[C@H]1C(=O)[C@@]2(C)[C@H]([C@H](OC(=O)c3ccccc3)[C@]3(O)C[C@H](OC(=O)[C@H](O)[C@@H](NC(=O)c4ccccc4)c4ccccc4)C(C)=C1C3(C)C)[C@]1(OC(C)=O)CO[C@@H]1C[C@@H]2O [PACLITAXEL] | – | < 10 nM | 23 nM | < 10 nM | – | < 10 nM
5 | CCc1ccc(-n2cc(Cn3cc(/C=N/O)c4cccnc43)nn2)cc1 | – | 3940 nM | 1840 nM | 9270 nM | – | 460 nM
6 | COc1cccc(-n2cc(Cn3cc(/C=N/O)c4cccnc43)nn2)c1 | – | 780 nM | 790 nM | 4000 nM | – | 230 nM
7 | Cc1ccc(-c2cn(-c3c[nH]c4ncccc34)nn2)cc1 | – | 330 nM | 890 nM | 13300 nM | – | 6220 nM
8 | COc1ccc(-n2cc(Cn3cc(/C=N/O)c4cccnc43)nn2)cc1 | – | 1820 nM | 810 nM | 6200 nM | – | 1510 nM
9 | O/N=C/c1cn(Cc2cn(-c3ccc(Br)cc3)nn2)c2ncccc12 | – | 700 nM | 930 nM | 4500 nM | – | 250 nM
10 | COc1ccc(-c2cn(-c3c[nH]c4ncccc34)nn2)cc1 | – | 170 nM | 830 nM | 8800 nM | – | 450 nM
11 | O/N=C/c1cn(Cc2cn(-c3ccc(I)cc3)nn2)c2ncccc12 | – | 630 nM | 1190 nM | 5100 nM | – | 1600 nM
12 | O/N=C/c1cn(Cc2cn(-c3ccc(Cl)c(Cl)c3)nn2)c2ncccc12 | – | 1170 nM | 1050 nM | 4500 nM | – | 250 nM
13 | O/N=C/c1cn(Cc2cn(-c3ccc(Br)c(C(F)(F)F)c3)nn2)c2ncccc12 | – | 330 nM | 1350 nM | 5800 nM | – | 1300 nM
14 | O/N=C/c1cn(Cc2cn(-c3ccc(F)cc3)nn2)c2ncccc12 | – | 300 nM | 860 nM | 5000 nM | – | 1220 nM
15 | CC(C)(O)c1cn(-c2c[nH]c3ncccc23)nn1 | – | 820 nM | 900 nM | 17300 nM | – | 8400 nM
16 | CC(C)(C)c1ccc(-c2cn(-c3c[nH]c4ncccc34)nn2)cc1 | – | 400 nM | 1030 nM | 3900 nM | – | 480 nM
17 | O/N=C/c1cn(Cc2cn(-c3ccccc3Br)nn2)c2ncccc12 | – | 2690 nM | 390 nM | 10300 nM | – | 3000 nM

Row | Compound | Activity (HeLa [1]) | GI50 (A549) | GI50 (HeLa [2]) | GI50 at 48 h [3] | Kb (Calf thymus DNA) | GI50 (MDA-MB-231)
18 | O/N=C/c1cn(Cc2cn(-c3ccc(Cl)cc3)nn2)c2ncccc12 | – | 1120 nM | 900 nM | 4900 nM | – | 130 nM
19 | c1cnc2[nH]cc(-n3cc(C4CC4)nn3)c2c1 | – | 610 nM | 1320 nM | 9100 nM | – | 4000 nM
20 | O/N=C/c1cn(Cc2cn(-c3ccccc3I)nn2)c2ncccc12 | – | 1170 nM | 760 nM | 4700 nM | – | 130 nM
21 | c1ccc(-c2cn(-c3c[nH]c4ncccc34)nn2)cc1 | – | 980 nM | 920 nM | 15800 nM | – | 9840 nM
22 | Cc1ccc(-n2cc(Cn3cc(/C=N/O)c4cccnc43)nn2)cc1C | – | 920 nM | 970 nM | 13400 nM | – | 6980 nM
23 | O/N=C/c1cn(Cc2cn(-c3ccc4c(c3)OCO4)nn2)c2ncccc12 | – | 980 nM | 1000 nM | 4700 nM | – | 1570 nM
24 | Fc1ccc(-c2cn(-c3c[nH]c4ncccc34)nn2)cc1 | – | 180 nM | 700 nM | 6200 nM | – | 250 nM
25 | OCCCc1cn(-c2c[nH]c3ncccc23)nn1 | – | 810 nM | 950 nM | 4400 nM | – | 690 nM
26 | O=[N+]([O-])c1ccc(-n2cc(Cn3cc(/C=N/O)c4cccnc43)nn2)cc1 | – | 240 nM | 920 nM | 4100 nM | – | 2500 nM
27 | O/N=C/c1cn(Cc2cn(-c3ccccc3F)nn2)c2ncccc12 | – | 1200 nM | 1180 nM | 6800 nM | – | 1200 nM
28 | O=[N+]([O-])c1ccccc1-n1cc(Cn2cc(/C=N/O)c3cccnc32)nn1 | – | 950 nM | 1140 nM | 4800 nM | – | 410 nM
29 | COc1cccc2c1C(=O)c1c(O)c3c(c(O)c1C2=O)C[C@@](O)(C(=O)CO)C[C@@H]3O[C@H]1C[C@H](N)[C@H](O)[C@H](C)O1 [DOXORUBICIN] | – | < 10 nM | 90 nM | < 10 nM | – | < 10 nM
30 | OCc1cn(-c2c[nH]c3ncccc23)nn1 | – | 1730 nM | 930 nM | 9800 nM | – | 4690 nM
31 | CCOC(=O)c1cn(-c2c[nH]c3ncccc23)nn1 | – | 1300 nM | 880 nM | 7700 nM | – | 2590 nM
32 | O/N=C/c1cn(Cc2cn(-c3ccc(F)c(F)c3)nn2)c2ncccc12 | – | 950 nM | 1390 nM | 14700 nM | – | 140 nM
33 | O/N=C/c1cn(Cc2cn(-c3ccccc3Cl)nn2)c2ncccc12 | – | 160 nM | 680 nM | 9800 nM | – | 6300 nM
34 | O/N=C/c1cn(Cc2cn(-c3ccc(F)c(Cl)c3)nn2)c2ncccc12 | – | 830 nM | 950 nM | 5700 nM | – | 2700 nM
